Format in all cases: cell-based
Holding throughout (settings): mdck-ii

Series [1] has as its target T1, Multidrug resistance-associated protein 1 (Homo sapiens, UniProt P33527). Nature of the series: Inhibition of human MRP1 expressed in MDCK2 cells assessed as increase in intracellular CMF fluorescence at 10 uM by CMFDA assay. An outline of the steps: (§1)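 MDCKII cells stably transfected with human MRP1, MRP2 or MRP3 cDNA, parental MDCKII as control, grown in DMEM with 10% FCS. Cells preincubated 30 min at 37 °C in darkness ± inhibitor in HBSS with 1 mM pyruvate, then 50 nM CMFDA (final) added for 10 min. Intracellular CMF fluorescence read by confocal laser-scanning microscopy. 20 µM MK571 positive control. At least triplicate, different days.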

In series [2] the target is T1, Multidrug resistance-associated protein 1. In words: Inhibition of human MRP1 expressed in MDCK2 cells assessed as increase in intracellular CMF fluorescence by CMFDA assay. The method, boiled down: as §1
Series [3] deals with T2, ATP-binding cassette sub-family C member 3 (Homo sapiens, UniProt O15438). Nature of the series: Inhibition of human MRP3 expressed in MDCK2 cells assessed as increase in intracellular CMF fluorescence at 10 uM by CMFDA assay. The method, boiled down:
as §1

In series [4] the target is T3, ATP-binding cassette sub-family C member 2 (Homo sapiens, UniProt Q92887). Nature of the series: Inhibition of human MRP2 expressed in MDCK2 cells assessed as increase in intracellular CMF fluorescence at 10 uM by CMFDA assay. An outline of the steps: as §1
Series [5] has as its target T3, ATP-binding cassette sub-family C member 2. Nature of the series: Inhibition of human MRP2 expressed in MDCK2 cells assessed as increase in intracellular CMF fluorescence by CMFDA assay. The method, boiled down:
as §1

Series [6] concerns the target T1, Multidrug resistance-associated protein 1. In words: Inhibition of human MRP1 expressed in MDCK2 cells assessed as increase in intracellular CMF fluorescence at 16.7 uM by CMFDA assay. An outline of the steps:
as §1

For series [7], the target named is T2, ATP-binding cassette sub-family C member 3. Nature of the series: Inhibition of human MRP3 expressed in MDCK2 cells assessed as increase in intracellular CMF fluorescence by CMFDA assay. An outline of the steps: as §1
The target in series [8] is T3, ATP-binding cassette sub-family C member 2. Nature of the series: Inhibition of human MRP2 expressed in MDCK2 cells assessed as increase in intracellular CMF fluorescence at 16.7 uM by CMFDA assay. The method, boiled down:
as §1

Series [9] has as its target T2, ATP-binding cassette sub-family C member 3. In words: Inhibition of human MRP3 expressed in MDCK2 cells assessed as increase in intracellular CMF fluorescence at 16.7 uM by CMFDA assay. An outline of the steps: as §1

T1 sequence (P33527 whole entry): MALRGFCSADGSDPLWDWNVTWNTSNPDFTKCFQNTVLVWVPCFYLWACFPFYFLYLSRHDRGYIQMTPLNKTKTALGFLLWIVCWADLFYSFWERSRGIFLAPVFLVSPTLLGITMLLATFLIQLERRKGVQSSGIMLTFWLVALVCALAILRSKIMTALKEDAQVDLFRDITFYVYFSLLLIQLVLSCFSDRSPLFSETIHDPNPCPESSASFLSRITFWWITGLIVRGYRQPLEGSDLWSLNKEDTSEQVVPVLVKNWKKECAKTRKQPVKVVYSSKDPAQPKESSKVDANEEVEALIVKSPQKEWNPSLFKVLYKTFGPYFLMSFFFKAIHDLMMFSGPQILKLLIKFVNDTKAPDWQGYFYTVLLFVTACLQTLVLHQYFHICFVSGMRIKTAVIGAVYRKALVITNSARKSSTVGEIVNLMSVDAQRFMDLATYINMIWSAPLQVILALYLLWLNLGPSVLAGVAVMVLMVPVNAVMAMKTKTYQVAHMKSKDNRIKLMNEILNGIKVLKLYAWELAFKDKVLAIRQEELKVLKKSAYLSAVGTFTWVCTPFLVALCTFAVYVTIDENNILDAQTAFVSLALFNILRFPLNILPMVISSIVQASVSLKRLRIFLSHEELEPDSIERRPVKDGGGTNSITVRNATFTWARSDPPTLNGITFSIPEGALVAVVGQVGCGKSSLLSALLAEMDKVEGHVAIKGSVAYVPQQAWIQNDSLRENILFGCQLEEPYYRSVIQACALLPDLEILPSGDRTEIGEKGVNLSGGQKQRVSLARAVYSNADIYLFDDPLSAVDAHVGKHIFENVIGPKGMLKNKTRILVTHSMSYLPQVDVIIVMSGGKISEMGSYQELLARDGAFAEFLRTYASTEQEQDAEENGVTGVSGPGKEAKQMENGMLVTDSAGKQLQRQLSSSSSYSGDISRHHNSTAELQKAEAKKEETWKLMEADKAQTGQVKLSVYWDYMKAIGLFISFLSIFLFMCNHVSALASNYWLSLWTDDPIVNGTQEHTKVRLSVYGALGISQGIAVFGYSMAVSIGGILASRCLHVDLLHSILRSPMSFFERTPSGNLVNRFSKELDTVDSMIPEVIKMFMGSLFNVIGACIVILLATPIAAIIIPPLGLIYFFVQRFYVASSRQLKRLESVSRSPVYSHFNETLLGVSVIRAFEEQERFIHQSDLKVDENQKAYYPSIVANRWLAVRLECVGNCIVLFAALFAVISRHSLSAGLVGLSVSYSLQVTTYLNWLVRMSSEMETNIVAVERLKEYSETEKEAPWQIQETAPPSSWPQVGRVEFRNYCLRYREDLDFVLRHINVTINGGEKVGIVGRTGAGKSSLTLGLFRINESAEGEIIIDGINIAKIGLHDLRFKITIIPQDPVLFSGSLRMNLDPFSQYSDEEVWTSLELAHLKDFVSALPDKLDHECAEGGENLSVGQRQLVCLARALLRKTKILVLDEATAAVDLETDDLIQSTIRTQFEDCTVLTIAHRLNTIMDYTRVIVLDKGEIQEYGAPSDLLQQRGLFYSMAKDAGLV
T3 sequence (Q92887 whole entry): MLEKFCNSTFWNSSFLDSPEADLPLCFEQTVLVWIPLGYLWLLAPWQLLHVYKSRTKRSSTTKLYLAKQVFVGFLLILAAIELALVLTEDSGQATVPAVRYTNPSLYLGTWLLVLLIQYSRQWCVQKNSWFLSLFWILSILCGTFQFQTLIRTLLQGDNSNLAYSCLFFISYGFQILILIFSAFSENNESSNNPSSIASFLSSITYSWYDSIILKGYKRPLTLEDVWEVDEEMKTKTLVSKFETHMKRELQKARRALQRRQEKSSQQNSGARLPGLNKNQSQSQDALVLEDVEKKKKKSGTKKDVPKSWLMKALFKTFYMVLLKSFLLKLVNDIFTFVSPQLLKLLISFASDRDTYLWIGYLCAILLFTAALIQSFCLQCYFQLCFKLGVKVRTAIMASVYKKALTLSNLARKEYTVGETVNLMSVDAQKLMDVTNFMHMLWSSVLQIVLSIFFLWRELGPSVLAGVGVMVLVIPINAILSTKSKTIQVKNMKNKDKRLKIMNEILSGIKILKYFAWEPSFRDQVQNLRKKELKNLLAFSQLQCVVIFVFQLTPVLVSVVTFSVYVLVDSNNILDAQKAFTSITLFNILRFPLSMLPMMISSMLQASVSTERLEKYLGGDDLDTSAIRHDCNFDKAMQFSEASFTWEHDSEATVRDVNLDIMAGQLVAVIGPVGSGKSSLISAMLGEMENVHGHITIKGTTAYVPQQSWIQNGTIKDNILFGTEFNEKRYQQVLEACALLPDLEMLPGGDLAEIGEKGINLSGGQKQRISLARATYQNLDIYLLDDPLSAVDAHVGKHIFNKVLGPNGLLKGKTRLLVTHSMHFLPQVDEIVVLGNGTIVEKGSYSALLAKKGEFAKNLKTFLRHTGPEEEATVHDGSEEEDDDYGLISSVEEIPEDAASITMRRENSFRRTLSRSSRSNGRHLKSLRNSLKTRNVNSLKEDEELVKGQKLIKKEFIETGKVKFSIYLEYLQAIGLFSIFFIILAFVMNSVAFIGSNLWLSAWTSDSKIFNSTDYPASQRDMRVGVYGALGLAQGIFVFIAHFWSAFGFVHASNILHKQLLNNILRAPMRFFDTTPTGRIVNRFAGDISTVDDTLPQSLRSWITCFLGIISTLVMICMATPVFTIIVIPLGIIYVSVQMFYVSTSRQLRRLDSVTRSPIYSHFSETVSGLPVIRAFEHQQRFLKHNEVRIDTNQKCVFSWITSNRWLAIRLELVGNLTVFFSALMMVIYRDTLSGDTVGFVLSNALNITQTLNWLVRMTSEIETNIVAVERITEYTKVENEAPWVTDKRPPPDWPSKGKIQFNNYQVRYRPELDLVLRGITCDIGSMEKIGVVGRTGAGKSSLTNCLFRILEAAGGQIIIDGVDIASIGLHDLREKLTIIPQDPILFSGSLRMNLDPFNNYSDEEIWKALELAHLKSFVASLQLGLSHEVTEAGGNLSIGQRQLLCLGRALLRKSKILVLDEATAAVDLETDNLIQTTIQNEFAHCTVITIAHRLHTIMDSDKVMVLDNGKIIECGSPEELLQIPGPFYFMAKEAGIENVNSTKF
T2 sequence (O15438 whole entry): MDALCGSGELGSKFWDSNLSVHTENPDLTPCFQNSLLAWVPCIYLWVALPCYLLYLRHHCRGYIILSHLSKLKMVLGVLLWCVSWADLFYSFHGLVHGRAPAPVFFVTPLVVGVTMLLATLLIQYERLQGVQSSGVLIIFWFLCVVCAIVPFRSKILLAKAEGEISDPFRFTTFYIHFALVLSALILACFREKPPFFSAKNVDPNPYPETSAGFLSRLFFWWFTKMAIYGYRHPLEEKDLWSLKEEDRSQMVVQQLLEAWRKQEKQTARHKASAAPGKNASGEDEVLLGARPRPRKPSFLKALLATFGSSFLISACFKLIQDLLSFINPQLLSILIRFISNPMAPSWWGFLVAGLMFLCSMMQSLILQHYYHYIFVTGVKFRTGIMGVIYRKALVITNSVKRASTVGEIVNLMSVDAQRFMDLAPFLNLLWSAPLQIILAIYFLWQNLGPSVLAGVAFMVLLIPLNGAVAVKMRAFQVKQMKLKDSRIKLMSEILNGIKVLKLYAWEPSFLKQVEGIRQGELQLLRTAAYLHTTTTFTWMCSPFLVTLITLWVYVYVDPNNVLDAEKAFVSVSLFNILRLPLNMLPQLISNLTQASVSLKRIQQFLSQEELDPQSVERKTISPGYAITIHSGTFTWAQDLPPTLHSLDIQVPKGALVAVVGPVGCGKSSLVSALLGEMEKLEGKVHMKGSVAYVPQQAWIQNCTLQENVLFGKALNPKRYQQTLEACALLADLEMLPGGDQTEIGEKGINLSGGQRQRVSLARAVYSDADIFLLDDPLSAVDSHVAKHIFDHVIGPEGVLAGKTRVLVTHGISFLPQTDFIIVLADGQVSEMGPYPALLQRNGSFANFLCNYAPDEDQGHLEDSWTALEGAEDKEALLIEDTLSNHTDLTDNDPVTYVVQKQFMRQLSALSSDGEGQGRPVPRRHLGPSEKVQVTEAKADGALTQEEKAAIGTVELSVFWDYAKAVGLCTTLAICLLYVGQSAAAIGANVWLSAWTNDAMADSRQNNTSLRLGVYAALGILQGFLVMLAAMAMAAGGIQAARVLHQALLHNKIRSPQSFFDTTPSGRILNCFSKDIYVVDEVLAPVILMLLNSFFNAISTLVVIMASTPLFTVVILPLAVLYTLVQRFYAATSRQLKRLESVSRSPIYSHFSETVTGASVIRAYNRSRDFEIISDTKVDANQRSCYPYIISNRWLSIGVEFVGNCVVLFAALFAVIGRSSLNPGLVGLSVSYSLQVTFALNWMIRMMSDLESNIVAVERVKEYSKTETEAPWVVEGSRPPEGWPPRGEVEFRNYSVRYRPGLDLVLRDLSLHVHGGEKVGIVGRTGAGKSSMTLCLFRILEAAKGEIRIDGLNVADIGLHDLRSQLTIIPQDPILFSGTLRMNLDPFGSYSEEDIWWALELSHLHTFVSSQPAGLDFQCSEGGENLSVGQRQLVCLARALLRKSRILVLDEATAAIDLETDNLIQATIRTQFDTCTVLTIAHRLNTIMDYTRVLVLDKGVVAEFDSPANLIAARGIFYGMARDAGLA

Regarding `Nc1nc(NC2CC2)c2ncn([C@H]3C=C[C@@H](CO)C3)c2n1` [ABACAVIR], the Activity result in series [1] is on record as “Active”; in [2] it was “Dose-dependent effect”; in series [3], “Active”; in series [4], “Active”; in series [5], “Dose-dependent effect”.

`CC(C)Nc1cccnc1N1CCN(C(=O)c2cc3cc(NS(C)(=O)=O)ccc3[nH]2)CC1` [DELAVIRDINE]: the Activity entry is “Active” in series [6]; “Dose-dependent effect” in series [2]; “Dose-dependent effect” in series [7]; “Active” in series [8]; “Active” in [9]; “Dose-dependent effect” in [5].

Turning to `O=C1Nc2ccc(Cl)cc2[C@@](C#CC2CC2)(C(F)(F)F)O1` [EFAVIRENZ], the Activity result in series [1] is on record as “Active”; in series [2], “Dose-dependent effect”; in [3], “Active”; in series [7], “Dose-dependent effect”; in series [4], “Active”; in series [5], “Dose-dependent effect”.

Consider `Nc1nc(=O)n([C@@H]2CS[C@H](CO)O2)cc1F` [EMTRICITABINE], for which the Activity entry is given as “Active” in series [1]; “Dose-dependent effect” in [2]; “Active” in [3]; “Dose-dependent effect” in series [7]; “Active” in series [4]; “Dose-dependent effect” in series [5].

For the compound `Nc1ccn([C@@H]2CS[C@H](CO)O2)c(=O)n1` [LAMIVUDINE], the Activity result in series [1] is listed as “Active”; in series [2] it was “Dose-dependent effect”; in series [3], “Active”; in series [7], “Dose-dependent effect”; in series [4] it was “Active”; in series [5], “Dose-dependent effect”.

In the case of `Cc1ccnc2c1NC(=O)c1cccnc1N2C1CC1` [NEVIRAPINE], the Activity entry is “Active” in [1]; “Dose-dependent effect” in [2]; “Active” in [3]; “Dose-dependent effect” in series [7]; “Active” in series [4]; “Dose-dependent effect” in series [5].

For `C[C@H](Cn1cnc2c(N)ncnc21)OCP(=O)(O)O` [TENOFOVIR ANHYDROUS], the Activity entry is reported as “Active” in series [1]; “Dose-dependent effect” in series [2]; “Active” in series [3]; “Dose-dependent effect” in series [7]; “Active” in series [4]; “Dose-dependent effect” in series [5].

The record behind these values is ChEMBL document CHEMBL1147049, “Inhibition of MRP1/ABCC1, MRP2/ABCC2, and MRP3/ABCC3 by nucleoside, nucleotide, and non-nucleoside reverse transcriptase inhibitors” (Drug Metab Dispos, 2007).
